# This is a sample that favours compounds with a hit; in the whole collection about 3.6% have one here.
# SR-BI HDL uptake: inhibitors of mouse SR-BI mediated HDL lipid uptake | Q61009 | ldlA[mSR-BI] CHO cells, DiI-HDL uptake fluorescence, 3 h | inhibition, % at 12.5 µM | 0.96% of 320,000 active;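 active means mean replicate inhibition of at least 70% and a set share of replicates each scoring 70 or more; inconclusive means meets just one of the two criteria; inactive means fails both criteria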;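 further: 0% = median of neutral control wells and 100% = median of positive control wells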
# Target sequence (Q61009 whole entry, looked up): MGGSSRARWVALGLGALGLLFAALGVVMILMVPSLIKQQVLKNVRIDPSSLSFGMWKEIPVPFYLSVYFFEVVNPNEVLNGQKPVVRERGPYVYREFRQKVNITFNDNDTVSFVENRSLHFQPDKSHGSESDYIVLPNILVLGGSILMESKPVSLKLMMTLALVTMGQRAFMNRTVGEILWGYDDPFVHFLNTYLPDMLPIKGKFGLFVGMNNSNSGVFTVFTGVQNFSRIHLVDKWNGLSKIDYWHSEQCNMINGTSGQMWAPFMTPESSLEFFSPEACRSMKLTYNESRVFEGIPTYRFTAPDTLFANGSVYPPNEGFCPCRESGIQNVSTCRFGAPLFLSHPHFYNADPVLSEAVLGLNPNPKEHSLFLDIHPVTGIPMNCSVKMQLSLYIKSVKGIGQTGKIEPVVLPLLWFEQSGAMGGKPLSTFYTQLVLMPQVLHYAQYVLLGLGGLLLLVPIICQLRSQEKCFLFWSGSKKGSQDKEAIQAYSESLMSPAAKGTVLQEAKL
# SR-BI DiI-HDL act: SR-BI HDL lipid transfer activation | CHO ldlA[mSR-BI] cells, DiI-HDL uptake fluorescence, 3 h; 100 = double the neutral-control signal | activation, % at 12.5 µM | 0.096% of 320,000 active | AID 504775;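 active means mean replicate activation of at least 60% and every replicate at or above 60%; inconclusive means mean or all-replicate condition met, but not both; inactive means mean below 60% and not all replicates reaching 60%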;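 further: 0% = median plate neutral-control signal and 100% = twice that signal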
#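 Assay system: LDL receptor-deficient CHO ldlA cells overexpressing murine SR-BI / Medium: BSA-supplemented, HEPES-buffered Ham's F12, pH 7.4 / Probe or stimulus: DiI-labelled HDL at 10 µg/mL final / Timing: compound with DiI-HDL co-incubation, 3 h at 37 °C / Technique: bottom-read cell fluorescence after medium removal, ex 550/em 595 nm / Measure: HDL uptake via cellular fluorescence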
# MITF TRPM1 HTS: increases MITF-driven TRPM1 promoter luciferase signal; SK-MEL-5 TRPM1-promoter luciferase, 24 h; % of positive control, neutral wells = 0; activation, % at 12.5 µM; 0.75% of 300,000 active;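 active means mean activation of at least 80% with every replicate also reaching 80%; inconclusive means mean reaches 80% but some replicate falls short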;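 further: 0% = neutral control wells and 100% = parthenolide positive control wells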
# HSF-1 act: increases HSF-1 driven luciferase reporter signal; NIH3T3-HGL HSF-1 luciferase reporter, MG132, 8 h; 100% = twice DMSO control signal; activation, % at 9 µM; 1.7% of 300,000 active;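 active means mean replicate activation of at least 50% with a set share of replicates each reaching 50%; inconclusive means only one of those two conditions met; inactive means mean below 50% and too few replicates reaching it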;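 further: 0% = median of the neutral control wells and 100% = twice that signal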
# Wnt act: Wnt/beta-catenin pathway activation; 1.2% of 300,000 active; activation, % at 9.35 µM; Wnt/beta-catenin reporter cell assay, activator, plate reader; AID 743398; in the data active means activation above about 30%, passing the limit was not always enough; inconclusive means no clear call, values can overlap the other calls;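 further: 0% = neutral control wells and 100% = positive control wells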
# Active calls of the source: *; ? = inconclusive; . = no result given.
SMILES,SR-BI HDL uptake,SR-BI DiI-HDL act,MITF TRPM1 HTS,HSF-1 act,Wnt act
CC(=O)Nc1nc(-c2ccc3ccccc3c2)cs1,35.4,-35.4,94.4*,87.2*,48.2*
Nc1nnc(CC(=O)N/N=C/c2ccc(-c3ccc(F)cc3)o2)s1,.,.,.,7.5,4.3
O=C(Nc1ccc2c(c1)OCO2)c1cc(-c2ccccc2Cl)on1,-2.5,2.5,?,56.5*,20.0
Cc1ccc(S(=O)(=O)N2CCCC2CNC(=O)C(=O)NCc2ccc3c(c2)OCO3)cc1 (configuration not stated),.,.,.,.,-3.0
Clc1cc2nc(-c3cccnc3Cl)[nH]c2cc1Cl,13.8,-13.8,89.0*,54.8*,47.5*
CCN(CC)S(=O)(=O)c1ccc(N2CCOCC2)c(NC(=O)COc2ccc(Cl)cc2)c1,.,.,4.5,18.6,-4.1
CC(C)(C)N1C(=O)c2ccccc2NC(=O)C1C(=O)NCCc1ccccc1 (configuration not stated),.,.,.,.,0.0
Cc1cccc(Nc2nnc(SCC(=O)Nc3cccc(S(=O)(=O)N4CCCCC4)c3)s2)c1,39.6,-39.6,2.4,58.3*,.
Cc1cccc(Nc2cc(=O)n(C)c(=O)n2C)c1,.,.,.,.,-0.3
O=C(/C=C/c1ccco1)NC(=S)Nc1cccc(-c2nc3ccccc3s2)c1,67.2,-67.3,-0.5,9.7,-1.8
O=C(C[C@H]1CC[C@H]2[C@@H](COC[C@H](O)CN2Cc2ccccc2)O1)NCCCN1CCOCC1,.,.,.,.,-1.4
COc1cc(C(=O)Nc2ccc3c(c2)OCCO3)ccc1OC(C)C,49.7,-49.7,74.6,16.1,.
O=[N+]([O-])c1cccc(-c2csc(N/N=C/c3cccc(O)c3)n2)c1,101.3*,-101.4,36.3,4.2,26.2
Cc1cc2c(nc1C)CCCN2S(=O)(=O)c1c(C)noc1C,.,.,.,.,0.4
CCCCCCCCN1C(=O)[C@@H](CC(=O)NCC2CCCCC2)C[C@@]2(C(=O)OC)C1=C[C@H](C(C)(C)C)O[C@@H]2C,.,.,.,.,-6.9
N#CCS(=O)(=O)c1cccc[n+]1[O-],.,.,.,.,-2.2
COc1cc(CCC(=O)Nc2cc(C)cc(C)c2)cc(OC)c1OC,83.2*,-83.2,-6.1,0.4,-18.8
Cn1c(SCc2ccccc2)nnc1-c1cccs1,2.9,-2.9,?,2.5,.
COc1cc(COCC(O)CN2CCN(CCN3C(=O)c4cccc5cccc(c45)C3=O)CC2)cc(OC)c1OC (configuration not stated),47.5,-47.5,2.1,115.2*,-1.0
O=C(CN1C(=O)CCC1=O)Nc1nc(-c2ccccn2)cs1,-1.7,1.7,-0.2,10.1,-1.3
COc1ccc2c(c1)oc(=O)c1cc(OC)ccc12,15.0,-15.0,91.7*,19.9,5.7
O=C(c1ccc(S(=O)(=O)N2CCCC2)cc1)N1CCN(Cc2ccc3c(c2)OCO3)CC1,38.8,-38.8,-5.1,-23.7,.
CCC(=O)Nc1nc2cc(OC)ccc2s1,-327.4,?,.,41.7,59.2*
COc1ccccc1Cc1c(C(C)(C)C)nc2c3ccccc3ccn12,.,.,.,.,-0.4
O=C(Nc1cccc(-c2cn3ccccc3n2)c1)c1cccc(Cl)c1,63.2,-63.2,-12.3,-10.4,.
SMILES,SR-BI HDL uptake,SR-BI DiI-HDL act,MITF TRPM1 HTS,HSF-1 act,Wnt act
COC(=O)[C@]12CCCCC=C1N(Cc1ccc(Cl)cc1Cl)C(=O)[C@H](CC(=O)NCCc1ccccc1OC)C2,.,.,.,.,-2.6
CC(=O)c1cccc(OCc2cc(C(=O)N(C)C(C)c3ccccn3)no2)c1 (configuration not stated),15.3,-15.3,-3.9,16.2,0.3
O=C(CSc1nnc(-c2cnccn2)n1Cc1ccco1)Nc1ccc(Br)cc1,14.1,-14.1,-10.9,55.1*,-0.4
Cc1ccccc1C(=O)N(C)[C@H]1C[C@H]2c3[nH]c4c(-c5ccccc5)cccc4c3CCN2C(=O)[C@H]1[C@H](C)O,.,.,.,.,-12.2
CC(C)(C)c1ccc(C(=O)Nc2cccc([N+](=O)[O-])c2)cc1,45.6,-45.6,87.8*,33.7,.
O=C(CN1C(=O)CCC1=O)Nc1nc(-c2nc3ccccc3s2)cs1,4.2,-4.2,92.0*,45.5,9.8
CCCNC(=O)Nc1cccc(C(=O)OC)c1,3.1,-3.1,5.0,6.0,34.5*
Cc1ccc(OC(=O)N(C)C[C@H]2OCc3cn(nn3)CCCC(=O)N([C@@H](C)CO)C[C@@H]2C)cc1,.,.,.,.,-1.1
COc1cccc(NC(=O)c2cc(-c3cccnc3)nc3c(Cl)cccc23)c1,82.3*,-82.3,-13.4,-13.0,.
CSc1ccccc1OCc1cc(C(=O)N[C@H]2CCCCNC2=O)no1,-0.2,0.2,96.2*,?,29.2
Cc1cc([N+](=O)[O-])ccc1NC(=O)c1csc(C)c1C,44.1,-44.1,123.8*,53.5*,22.2
CNC(=S)Nc1ccc([N+](=O)[O-])cc1C,19.7,-19.7,6.4,13.1,-0.9
O=C(/C=C/c1ccco1)Nc1scc(-c2ccccc2)c1C(=O)O,7.2,-7.2,27.5,.,42.5*
Cc1cc2cc(CN(Cc3cccs3)C(=S)NCc3ccco3)c(=O)[nH]c2cc1C,34.7,-34.7,-12.7,63.3*,-1.1
O=C(NC1CCCN(Cc2ccccc2F)C1)c1cccs1 (configuration not stated),-6.9,6.9,15.1,62.2*,-0.7
COc1cc2oc(=O)cc(CN3CCCCC3)c2cc1Cl,.,.,.,.,-0.6
CC(=O)OCCCN1c2ccccc2Nc2nnc(-c3ccccc3)cc21,19.1,-19.1,98.4*,?,.
CCOC(=O)C1=C(C(=O)OCC)C2N(Cc3ccc(Br)cc3)c3ccccc3[C@@]23C[C@@H](C(=O)OC)N(S(=O)(=O)c2cccs2)C3=N1 (some centres not stated),.,.,.,.,0.0
COc1ccc(C(C#N)=C2C=CC(=NO)C=C2)cc1,1.4,-1.4,3.9,167.6*,4.1
Cc1cc([N+](=O)[O-])ccc1NC(=O)c1cccc(NC(=O)C(C)C)c1,10.2,-10.2,67.1,57.9*,17.6
N/C(=N\OC(=O)CCCc1ccccc1)c1ccccn1,6.7,-6.7,-0.6,30.3,-1.4
Cc1cccc(C)c1NC(=O)COC(=O)c1ccccc1Nc1ccccc1,82.1*,-82.1,-8.9,-12.6,-0.8
COc1ccc(S(=O)(=O)N2CCCOC2CNC(=O)C(=O)NCCCn2ccnc2)cc1OC (configuration not stated),-70.5,70.5*,2.0,0.9,-4.5
Cc1ccc(S(=O)(=O)/C(=C/Cl)NC(=O)c2ccccc2)cc1,3.6,-3.6,-29.1,90.5*,.
O=C(/C=C/c1ccc(Cl)cc1)N1CCN(CCN2C(=O)c3cccc4cccc(c34)C2=O)CC1,77.9*,-77.9,-3.0,.,-2.8
COc1ccc(N2CCN(C(=O)CNC(=O)c3cn(-c4ccccc4OC)c(=O)c4ccccc34)CC2)cc1,73.6*,-73.6,2.3,1.6,-1.0
Cc1ccc(-c2cc(C(=O)N3CCCCCC3)no2)cc1,-2.1,2.1,73.5,2.8,?
CCCCN(C(=O)Cc1cccs1)c1nnc(-c2cccnc2)s1,1.2,-1.2,99.5*,.,5.4
CCOC(=O)/C=C/C(=O)Nc1ccc(S(=O)(=O)N(C)c2ccccc2)cc1,21.7,-21.7,-6.9,67.4*,-7.1

# Screening results: PubChem, Broad Institute
